Laboratory results reported in article PMC2933425 (Journal of medicinal chemistry, 2010).
Read-outs that look alike come from different tables or passages of the source. Marks after values point to notes of the source that are not given here.

Legend:
[1] = Photophysical measurements; format: physicochemical; conditions: for Qy(0,0) absorption fwhm / Qy(0,0) absorption λ / Qy(0,0) fluorescence fwhm / Qy(0,0) fluorescence λ: aerated methanol; for Θ f (fluorescence quantum yield) / τS (lifetime of the lowest singlet excited state): Ar-purged methanol; for τS (lifetime of the lowest singlet excited state): fluorescence detection; for Φisc (triplet-excited-state quantum yield, measured directly): Ar-purged solutions; for kic (rate constant for internal conversion of the lowest singlet excited state to the ground state): printed as (x ns)^−1, from Φisc, Φf and τS
[2] = test system: HeLa human cervical cancer cells; test: In vitro PDT toxicity on HeLa cells after illumination; format: cell-based; conditions: for LD50: 24 h; for phototoxicity per unit uptake (in words) / incubation period needed to exert PDT toxicity (time-course) / LD50 (least active compounds): HeLa; for phototoxicity per unit uptake (in words): normalized to the same uptake level; for incubation period needed to exert PDT toxicity (time-course): 0.5 μM, various incubation times, 10 J/cm^2 of 732 nm light; for LD50 (least active compounds): 10 J/cm^2 of 732 nm laser
[3] = test system: HeLa cells; test: Cellular uptake into HeLa cells; format: cell-based, human; conditions: 24 h, highest concentration (20.5 μM)
Outline: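 HeLa cells in RPMI with 10% heat-inactivated FBS, seeded at 5000/well and grown 24 h, then exposed 24 h to test compound diluted in complete medium. Cells rinsed with warm PBS, lysed in SOLVABLE 2 h at 37 °C. Lysate fluorescence read at ex 402/em 730 nm against per-compound calibration curves in SOLVABLE. Protein by BCA with BSA standards. Expressed as nmol per mg protein; three experiments.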

[4] = test system: HeLa cells; format: cell-based, human; conditions: 1 μM bacteriochlorin, 24 h
Outline: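 HeLa cells in 35 mm dishes, attached overnight, then given 1 μM test compound in complete medium for 24 h. After a PBS wash, 5 μg/mL LysoTracker green DND-26, MitoTracker green FM or ER-Tracker green was added for 30 min at 37 °C. Cells were washed again and imaged 5–10 min later by confocal microscopy: 488 nm argon excitation, probe emission 515 ± 10 nm, compound emission >580 nm, 63× water lens. Red/green overlays scored for overlap.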

[5] = test system: HeLa human cervical cancer cells; test: Dark toxicity on HeLa cells; conditions: no light, at 10 μM
[6] = test system: HeLa human cervical cancer cells; conditions: 24 h, 10 μM
[7] = cited from earlier work
[8] = Ar-purged 2-methyltetrahydrofuran
[9] = freeze–pump–thaw degassed methanol

Row | τT (lifetime of the lowest triplet excited state) [1, 8] | Compound | LD50 [2] | uptake level (in words) [3] | Qy(0,0) absorption fwhm [1] | Qy(0,0) absorption λ [1] | phototoxicity per unit uptake (in words) [2] | Θ f (fluorescence quantum yield) [1] | τS (lifetime of the lowest singlet excited state) [1] | Qy(0,0) fluorescence fwhm [1] | Qy(0,0) fluorescence λ [1] | further results
1 |  | CC1(C)Cc2cc3ccc(cc4nc(cc5ccc(cc1n2)[nH]5)CC4(C)C)[nH]3 [8,8,18,18-tetramethylbacteriochlorin, reference compound] |  |  |  |  |  |  |  |  |  | Φf of fluorescence standard ([1]; Ar-purged toluene, Soret and Qx excitation): 0.125
2 |  | COCCOCCOCCOCCNCc1cc(CNCCOCCOCCOCCOC)cc(-c2c3nc(cc4[nH]c(cc4-c4ccc(C)cc4)c(OC)c4nc(cc5[nH]c2cc5-c2ccc(C)cc2)C(C)(C)C4)C(C)(C)C3)c1 [Compound 1] | 500 nM | Low to intermediate uptake | 21 nm | 732 nm |  |  |  |  |  | 
3 | 159 μs | CC1(C)Cc2cc3[nH]c(cc4nc(cc5[nH]c(cc1n2)cc5-c1cc(OCCO)cc(OCCO)c1)CC4(C)C)cc3-c1cc(OCCO)cc(OCCO)c1 [Compound 3] |  |  | 19 nm | 732 nm | high values | 0.15 | 3.0 ns | 24 nm | 738 nm | 
4 | 190 μs | CC1(C)Cc2cc3[nH]c(cc4nc(cc5[nH]c(cc1n2)cc5-c1cc(O)cc(O)c1)CC4(C)C)cc3-c1cc(O)cc(O)c1 [Compound 4] |  |  | 21 nm | 732 nm | high values | 0.12 | 3.7 ns | 26 nm | 737 nm | incubation period needed to exert PDT toxicity (time-course) [2]: most rapid toxicity; overlap with endoplasmic reticulum probe (ER-Tracker) [4]: high degree of localization; Φisc (triplet-excited-state quantum yield, measured directly) [1]: 0.41; kic (rate constant for internal conversion of the lowest singlet excited state to the ground state) [1]: 7.7 (ns)^−1
5 |  | CC1(C)Cc2cc3[nH]c(cc4nc(cc5[nH]c(cc1n2)cc5C#CC[N+](C)(C)C)CC4(C)C)cc3C#CC[N+](C)(C)C.[Cl-].[Cl-] [Compound 5] |  | Intermediate uptake levels | 16 nm | 749 nm | much lower values | 0.11 | 3.8 ns | 22 nm | 754 nm | LD50 (least active compounds) [2]: > 1 µM; τT (lifetime of the lowest triplet excited state) [1, 9]: 104 ^k μs; dark toxicity level [5]: ~50%
6 | 190 μs | CC1(C)Cc2cc3[nH]c(cc4nc(cc5[nH]c(cc1n2)cc5CN(CCO)CCO)CC4(C)C)cc3CN(CCO)CCO [Compound 6] |  | Intermediate uptake levels | 18 nm | 718 nm | high values | 0.095 | 3.8 ns | 23 nm | 724 nm | overlap with endoplasmic reticulum probe (ER-Tracker) [4]: good overlap; dark toxicity level [6]: ~50%
7 |  | CC1(C)Cc2cc3[nH]c(cc4nc(cc5[nH]c(cc1n2)cc5C(=O)NCCN)CC4(C)C)cc3C(=O)NCCN [Compound 8] | 3000 nM | Intermediate uptake levels | 23 nm | 742 nm | much lower values | 0.13 | 4.0 ns | 25 nm | 750 nm | incubation period needed to exert PDT toxicity (time-course) [2]: longest incubation times; LD50 (least active compounds) [2]: > 1 µM; overlap with endoplasmic reticulum probe (ER-Tracker) [4]: hardly any overlap; τT (lifetime of the lowest triplet excited state) [1, 9]: 77 ^k μs
8 |  | CC1(C)Cc2cc3[nH]c(cc4nc(cc5[nH]c(cc1n2)cc5C(=O)N(CCN)CCN)CC4(C)C)cc3C(=O)N(CCN)CCN [Compound 9] | 800 nM | low uptake | 19 nm | 729 nm | much lower values | 0.12 | 3.5 ns | 24 nm | 735 nm | Φisc (triplet-excited-state quantum yield, measured directly) [1]: 0.57; τT (lifetime of the lowest triplet excited state) ([1]; freeze–pump–thaw degassed ethanol): 54 ^l μs; kic (rate constant for internal conversion of the lowest singlet excited state to the ground state) [1]: 11.4 (ns)^−1
9 |  | CC1(C)Cc2cc3[nH]c(cc4nc(cc5[nH]c(cc1n2)cc5C(=O)N1CC[N+](C)(C)CC1)CC4(C)C)cc3C(=O)N1CC[N+](C)(C)CC1.[Cl-].[Cl-] [Compound 10] |  | low uptake | 21 nm | 731 nm | much lower values | 0.12 | 3.8 ns | 28 nm | 740 nm | τT (lifetime of the lowest triplet excited state) [1, 9]: 100 ^k μs
10 | 105 μs | COCCN(CCOC)C(=O)c1cc2cc3nc(cc4[nH]c(cc5nc(cc1[nH]2)CC5(C)C)cc4C(=O)N(CCOC)CCOC)CC3(C)C [Compound 12] |  | highest uptake | 20 nm | 727 nm | high values | 0.10 | 3.3 ns | 27 nm | 733 nm | 
11 |  | CC[C@H]1c2cc3[nH]c4c(c3C)C(=O)[C@H](C(=O)OC)c4c3nc(cc4[nH]c(cc(n2)[C@@H]1C)c(C(C)=O)c4C)[C@@H](C)[C@@H]3CCC(=O)OC/C=C(\C)CCC[C@H](C)CCC[C@H](C)CCCC(C)C [bacteriopheophytin a] |  |  |  |  |  |  |  |  |  | yield of the lowest triplet excited state [7]: 0.54
12 |  | C1=Cc2nc1c(-c1ccccc1)c1nc(c(-c3ccccc3)c3ccc([nH]3)c(-c3ccccc3)c3ccc([nH]3)c2-c2ccccc2)C=C1 [free base tetraphenylporphyrin, tetraphenylporphyrin] |  |  |  |  |  |  |  |  |  | Φf of fluorescence standard ([7]; in toluene ref 33): 0.090

Row | Compound | τT (lifetime of the lowest triplet excited state) [1, 8] | LD50 [2] | uptake level (in words) [3] | Qy(0,0) absorption fwhm [1] | Qy(0,0) absorption λ [1] | phototoxicity per unit uptake (in words) [2] | Θ f (fluorescence quantum yield) [1] | τS (lifetime of the lowest singlet excited state) [1] | Qy(0,0) fluorescence fwhm [1] | Qy(0,0) fluorescence λ [1] | further results
13 | CC1(C)Cc2cc3[nH]c(cc4nc(cc5[nH]c(cc1n2)cc5C(=O)O)CC4(C)C)cc3C(=O)O [Compound 7] | 70 μs | 4000 nM | lowest uptake | 26 nm | 734 nm |  | 0.077 | 3.7 ns | 19 nm | 742 nm | LD50 (least active compounds) [2]: > 1 µM
14 | CC1(C)Cc2cc3[nH]c(cc4nc(cc5[nH]c(cc1n2)cc5C(=O)/C=C/c1cc(O)cc(O)c1)CC4(C)C)cc3C(=O)/C=C/c1cc(O)cc(O)c1 [Compound 11] | 78 μs | 200 nM | low uptake | 35 nm | 781 nm |  | 0.021 | 3.4 ns | 40 nm | 800 nm | 
